Compounds with a hit are over-represented: about 3.7% of the library has one in this group of screens.
KCNK3 inh: human KCNK3 channel inhibition, primary screen; 340,000 compounds, 0.84% hits; B-score at 10 µM; O14649; CHO-KCNK3 thallium flux, FluxOR fluorescence; active compounds read low;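 active = B-score under library mean minus 4 SD, starting fluorescence ratio at most library mean plus 5 SD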;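 note: more negative B-score means stronger inhibition of thallium flux through KCNK3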
hERG protect: hERG (human) protection from proarrhythmic block. activation (rescue from dofetilide block), less the hit threshold, % at 10 µM. CHO-hERG, FluxOR thallium flux, dofetilide IC70 present. 310,000 compounds, 0.51% hits;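 active = activation above the mean of controls blocked by dofetilide plus 5 SD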;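 note: thallium influx through hERG after potassium depolarization seen as dye fluorescence rise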
KCNQ1 pot: potentiates or activates the human KCNQ1 potassium channel; P51787; CHO-K1 KCNQ1, thallium flux FluxOR fluorescence; active compounds read high; B-score at 10 µM; 310,000 compounds, 0.35% hits; AID 2648;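 active = fluorescence ratio B-score, a plate-corrected score, at least three library SD, with initial intensity B-score within 5 SD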
Target sequence (P51787 whole entry, looked up): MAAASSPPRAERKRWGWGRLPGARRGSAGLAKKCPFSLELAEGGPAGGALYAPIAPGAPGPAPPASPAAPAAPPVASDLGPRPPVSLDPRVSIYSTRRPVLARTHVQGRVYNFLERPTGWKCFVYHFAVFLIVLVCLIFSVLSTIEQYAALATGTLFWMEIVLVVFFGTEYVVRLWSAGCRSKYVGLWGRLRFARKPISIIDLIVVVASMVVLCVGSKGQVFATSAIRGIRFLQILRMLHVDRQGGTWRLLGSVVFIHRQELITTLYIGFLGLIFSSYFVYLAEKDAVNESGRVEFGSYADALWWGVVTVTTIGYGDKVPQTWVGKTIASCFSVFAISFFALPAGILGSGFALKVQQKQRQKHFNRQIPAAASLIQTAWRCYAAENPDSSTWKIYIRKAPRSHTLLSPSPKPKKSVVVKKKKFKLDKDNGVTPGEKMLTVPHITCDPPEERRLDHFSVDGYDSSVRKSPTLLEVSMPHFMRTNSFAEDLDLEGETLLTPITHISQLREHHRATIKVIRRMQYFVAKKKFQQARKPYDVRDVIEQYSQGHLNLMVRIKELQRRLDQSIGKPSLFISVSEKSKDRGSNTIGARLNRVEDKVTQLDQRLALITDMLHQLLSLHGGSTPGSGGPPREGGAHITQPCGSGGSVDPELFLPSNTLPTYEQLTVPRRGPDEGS
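Assay system: CHO-K1 cells stably expressing KCNQ1; Medium: assay buffer with matched DMSO; Also added: K+/Tl+ depolarizing stimulus; Dosing: single dose; Timing: dye 90 min, compound 20 min, room temperature; Measured by: kinetic FluxOR thallium fluorescence, 10-s 1-Hz baseline, 110-s post-stimulus read; Read-out: peak-minus-minimum fluorescence over initial fluorescence, negative-control normalized, B-scored.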
KCNQ1 block: human KCNQ1 channel inhibition. CHO-K1 KCNQ1, FluxOR thallium flux fluorescence; active compounds read high. 310,000 compounds, 1.3% hits. AID 2642. B-score at 10 µM;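 active = compounds whose thallium flux B-score, printed positive for inhibition, exceeds three library SD while starting fluorescence stays within three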;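 note: channel opened by potassium depolarization with thallium stimulus after 20 min compound exposure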
KCNK9 inh-1: human KCNK9 channel inhibition. 310,000 compounds, 1.2% hits. B-score at 10 µM. Q9NPC2. AID 488922. HEK293 KCNK9, FluxOR thallium flux fluorescence; active compounds read low;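 active = ratio B-score over 3 SD below the library mean, with starting fluorescence within 5 SD of its mean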;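 note: negative B-score means less thallium flux so channel inhibition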
Kir21 inh: blocks the mouse Kir2.1 inward-rectifier potassium channel | P35561 | HEK293-Kir2.1, FluxOR thallium flux fluorescence; active compounds read low | B-score at 10 µM | 310,000 compounds, 0.85% hits;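 active = fluorescence ratio B-score at or below minus 3 SD of library scores, with starting-brightness B-score within 2 SD, cut at about -4.2 in these data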;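 note: channel flux triggered by added potassium and thallium sulfate stimulus; B-score of peak minus minimum fluorescence over baseline after thallium stimulus; more negative B-score means stronger Kir2.1 block with less thallium influx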
hERG ctr: blocks human hERG, in counter-screen for Kir2.1 inhibitors | shares compounds with Kir21 inh | hERG-expressing cells, thallium flux | inhibition, % at 10 µM | 320 compounds, 20% hits;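 note: host cells are CHO cells stably expressing hERG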
KCNK9 inh-2: human KCNK9 off-target activity of Kir2.1 blockers; shares compounds with Kir21 inh; KCNK9-expressing cells, ion flux inhibition; inhibition, % at 10 µM; 320 compounds, 5% hits; AID 2329
Kir2-1 patch inh: blocks mouse Kir2.1 current in automated electrophysiology. shares compounds with Kir21 inh. Kir2.1 cells, automated patch-clamp current inhibition. 320 compounds, 71% hits. inhibition, % at 25 µM
KCNQ1 inh valid: reconfirmed blocker of the human KCNQ1 potassium channel. shares compounds with KCNQ1 block. KCNQ1 cell line, FluxOR thallium flux fluorescence. inhibition, % at 10 µM. 1,600 compounds, 93% hits. AID 588353;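 active = primary screen active, with duplicate mean exceeding buffer control mean plus 3 SD of buffer wells, cut at about 28% in these data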;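 note: 0% = buffer control ratio and 100% = XE991 inhibitor control ratio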
CHO Tl flux: counter-screen for KCNQ1 inhibitors: effect in parental CHO cells; fluorescence ratio (Tl flux) at 10 µM; shares compounds with KCNQ1 block; parental CHO-K1, FluxOR thallium flux fluorescence ratio; active compounds read low; zero means no signal rise above baseline; 1,600 compounds, 21% hits;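 active = mean of duplicate thallium-flux fluorescence ratios in parental host cells more than 5 SD below the buffer control mean, cut at about 0.38 in these data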;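 note: ratio is peak minus minimum fluorescence divided by baseline fluorescence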
KCNQ1 ephys val: blocks human KCNQ1 current in automated patch clamp | shares compounds with KCNQ1 block | KCNQ1-CHO cells | calls only at 10 µM | 490 compounds, 20% hits | AID 624120;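 active = KCNQ1 current drop exceeding 3 SD of negative control wells, seen in both duplicate runs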;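 note: steady state current during a 2 s step from -80 to +40 mV; negative values mean current inhibition and positive values mean potentiation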
KCNQ2 inh: rat KCNQ2 inhibition in KCNQ1 inhibitor specificity screen. shares compounds with KCNQ1 block. KCNQ2 cells, FluxOR thallium flux fluorescence. inhibition, % at 10 µM. 1,600 compounds, 71% hits;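 active = mean percent inhibition of the KCNQ2 thallium signal more than 5 SD above the buffer-only control wells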;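 note: KCNQ2 expressed in CHO cells; 0% = buffer control wells and 100% = XE-991 inhibitor control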
KCNQ1 KCNE1 spec: human KCNQ1/KCNE1 inhibition in KCNQ1 specificity screen | shares compounds with KCNQ1 block | KCNQ1/KCNE1 cells, FluxOR thallium flux fluorescence | inhibition, % at 10 µM | 1,600 compounds, 77% hits;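 active = mean percent inhibition of duplicate wells above the buffer-only control mean plus 3 SD of those controls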;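 note: 0% = buffer only wells and 100% = XE-991 inhibitor control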
KCNK9 inh conf: human KCNK9 inhibitor confirmation; shares compounds with KCNK9 inh-1; HEK293 KCNK9 cells, FluxOR thallium flux fluorescence; inhibition, % at 10 µM; 4,900 compounds, 43% hits; AID 492992;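 active = thallium signal inhibited by more than 5 SD of the compound-free buffer control wells, on both duplicate plates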;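 note: 0% = assay buffer control wells without compound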
Kir2-1 spec: selectivity of KCNK9 modulators against mouse Kir2.1. shares compounds with KCNK9 inh-1. Kir2.1 cells, FluxOR thallium flux fluorescence. inhibition, % at 10 µM. 4,900 compounds, 4% hits. AID 492993;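 active = thallium signal drop more than 5 SD beyond the mean of the no-compound control wells, seen in both duplicate plates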;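 note: signal is fluorescence rise after thallium addition divided by baseline fluorescence; plate controls were assay buffer only for no effect and full block by chlorpromazine control for full effect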
KCNK9 uninduced: second counter-screen for KCNK9 modulators: effect in non-induced cells | inhibition, % at 10 µM | shares compounds with KCNK9 inh-1 | 4,900 compounds, 40% hits | non-induced KCNK9-HEK293, FluxOR thallium flux;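 active = thallium signal drop beyond 5 SD of the untreated control mean, on both duplicate plates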;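 note: plate controls were buffer only IC0 wells for no effect and SID17386958 at its maximal inhibitory level for full effect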
Starred values were filed as active, the others as inactive; i = inactive; x = no result shown; + = active, no number. Unless noted, the rule behind the calls is not given here.

SMILES | KCNK3 inh | hERG protect | KCNQ1 pot | KCNQ1 block | KCNK9 inh-1 | Kir21 inh | others
COc1ccc(CN2CCCC(C(=O)c3ccc(Cl)cc3)C2)c(OC)c1 (stereo unspecified) | i | -12 | i | i | i | -5.2* | KCNK9 inh conf=i;Kir2-1 spec=i;KCNK9 uninduced=i
C[C@H]1CCC/C=C/[C@@H]2C[C@H](O)C[C@H]2[C@H](O)/C=C/C(=O)O1 | i | x | x | x | x | x
CC(C)n1c(=O)c(C=Nc2cccc([N+](=O)[O-])c2)c(O)n(CCc2ccccc2)c1=O | i | -7 | i | i | i | -2.1 | KCNK9 inh conf=i;Kir2-1 spec=i;KCNK9 uninduced=i
O=C(CCN1CC2CCC(CC2)C1)c1cccs1 | i | x | x | x | x | x
CN1C(=O)C(=Cc2ccccc2OCc2ccccc2Cl)C(=O)N(C)C1=O | i | -8 | i | i | i | -3
CSc1ccc(CN2CCN(c3ccccc3C)CC2)cc1 | i | -10 | i | i | i | -1.5 | KCNK9 inh conf=i;Kir2-1 spec=i;KCNK9 uninduced=i
COc1ccc(CN2CCCC(C(=O)c3ccc(Cl)cc3)C2)c(O)c1 (stereo unspecified) | i | -3 | i | i | i | -11*
CC1CN1P(=S)(c1ccccc1)N1CC1C (stereo unspecified) | i | x | x | x | x | x
COc1cccc(C(=O)C2CCCN(Cc3ccc4nonc4c3)C2)c1 (stereo unspecified) | i | -8 | i | i | i | -0.38 | KCNK9 inh conf=i;Kir2-1 spec=i;KCNK9 uninduced=i
COc1ccc(CNCCc2ccc3c(c2)OCO3)cc1Br | i | -7 | i | i | i | -12* | hERG ctr=46%*;KCNK9 inh-2=i;Kir2-1 patch inh=82%*
O=C(CN1C(=O)CN=C(c2ccccc2Cl)c2cc(Cl)ccc21)NCc1ccco1 | i | -2 | i | i | i | -0.75
CCc1ccc(CN2CCN(Cc3ccc(SC)cc3)CC2)cc1 | i | -8 | i | i | i | -7.2* | hERG ctr=60%*;KCNK9 inh-2=i;Kir2-1 patch inh=15%*;KCNK9 inh conf=i;Kir2-1 spec=60%*;KCNK9 uninduced=i
COc1ccccc1CN1CCN(C(=O)COc2ccc3ccccc3c2)CC1 | i | -5 | i | i | i | -6.2 | KCNK9 inh conf=i;Kir2-1 spec=33%*;KCNK9 uninduced=i
COc1cccc(C(=O)C2CCCN(Cc3ccc(F)cc3)C2)c1 (stereo unspecified) | i | -7 | i | i | i | -3.1 | KCNK9 inh conf=i;Kir2-1 spec=i;KCNK9 uninduced=i
Cc1cccc(CCNCc2cc3cccc(C)c3[nH]c2=O)c1 | i | -3 | i | i | i | -6.9* | hERG ctr=i;KCNK9 inh-2=i;Kir2-1 patch inh=33%*
O=C(c1ccco1)c1cn(Cc2ccccc2Cl)c2ccccc12 | i | -6 | i | 7* | -7.5* | -0.77 | KCNQ1 inh valid=91*;CHO Tl flux=0.38;KCNQ1 ephys val=i;KCNQ2 inh=102%*;KCNQ1 KCNE1 spec=152%*
O=C(O)c1cccc2c1NC(c1cccc([N+](=O)[O-])c1)C1CC(Sc3ccccc3[N+](=O)[O-])C(Cl)C21 (stereo unspecified) | i | -3 | 16* | i | i | 0.11 | KCNK9 inh conf=i;Kir2-1 spec=i;KCNK9 uninduced=i
O=c1cc(C(F)(F)F)c2cc3c4c(c2o1)CCCN4CCC3 | i | -16 | i | 37* | i | -11 | KCNQ1 inh valid=+;CHO Tl flux=0.022*;KCNQ2 inh=i;KCNQ1 KCNE1 spec=i
CCCCCCn1c(=O)c(C(=O)Nc2ncccc2O)c(O)c2ccccc21 | i | -6 | i | 7* | i | 1.1 | KCNQ1 inh valid=58*;CHO Tl flux=0.43;KCNQ2 inh=62%*;KCNQ1 KCNE1 spec=50%*
COCc1cc(OC(=O)N(C)C)nc(-c2ccccc2)n1 | i | -6 | i | i | i | -1.1
CC1(C)OC(c2ccccc2)=C/C(=C/C=C2C(=O)NC(=S)NC2=O)O1 | x | -18 | i | 15* | i | -3.3 | KCNQ1 inh valid=82*;CHO Tl flux=0.34*;KCNQ2 inh=i;KCNQ1 KCNE1 spec=i
CCOc1ccc(Cl)cc1CNCCc1ccccc1F | i | -5 | i | i | i | -8.9* | hERG ctr=i;KCNK9 inh-2=i;Kir2-1 patch inh=52%*
CN1/C(=C\C=C2C(=O)NC(=S)NC2=O)C(C)(C)c2ccccc21 | i | -8 | i | i | i | -2.1
CCCCCn1c(=O)c(C(=O)Nc2cccc(C)c2)c(O)c2ccccc21 | i | 0 | i | i | i | -0.05
CCCCCCn1c(=O)c(C(=O)Nc2cnccn2)c(O)c2ccccc21 | i | -12 | i | 9* | i | 0.74 | KCNQ1 inh valid=44*;CHO Tl flux=0.5;KCNQ2 inh=i;KCNQ1 KCNE1 spec=i
SMILES | KCNK3 inh | hERG protect | KCNQ1 pot | KCNQ1 block | KCNK9 inh-1 | Kir21 inh | others
COc1cccc(NP(=O)(Oc2ccc(Cl)cc2)Oc2ccc(Cl)cc2)c1 | i | -4 | i | i | -6.7* | 0.64
O=C(c1ccc(Cl)cc1)C1CCCN(Cc2cccc3cnccc23)C1 (stereo unspecified) | i | -26 | i | i | i | -1.4 | KCNK9 inh conf=i;Kir2-1 spec=i;KCNK9 uninduced=i
CN(C)C(=S)SSC(=S)N(C)C | i | -41 | i | 16* | i | -1.9 | KCNQ1 inh valid=0;CHO Tl flux=0.55;KCNQ2 inh=i;KCNQ1 KCNE1 spec=i
C=C1[C@H]2C[C@H]3[C@H]4N5C[C@]6(C)CCC[C@]47[C@H]([C@H]2O)[C@]3(C[C@]5(O)[C@H]67)[C@@H]1O | i | -7 | i | i | i | -0.47
CN1C(=O)/C(=C\c2ccc(Br)s2)C(=O)NC1=S | i | 15* | i | i | i | -0.55
N#CSCC(=O)N1c2ccccc2CCc2ccccc21 | i | -15 | i | i | -6.9* | -6.8*
CN(C)c1ccc(/C=C/C=C/c2sc3ccccc3[n+]2C)cc1 | i | -18 | i | i | i | 0.58
COc1cccc(NP(=O)(Oc2ccccc2Cl)Oc2ccccc2Cl)c1 | i | -2 | i | i | -10* | 0 | KCNK9 inh conf=38%*;Kir2-1 spec=i;KCNK9 uninduced=38%*

High-throughput results deposited in PubChem by Johns Hopkins Ion Channel Center.
